The test system of series [1] is RAW264.7. Kind of series: Antiinflammatory activity in mouse RAW264.7 cells assessed as inhibition of LPS-induced PGE2 production administered 1 hr prior to LPS challenge measured after 20 hrs by EIA relative to control. The format is functional, cell-based. Summed up:
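RAW 264.7 cells plated at 3 × 10^5 cells/mL, pretreated with compound for 1 h, then stimulated with 1 μg/mL LPS for 20 h. PGE2 in the supernatant was measured by immunoassay kit. Mean ± SD of triplicates.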

Series [2] is described as follows: Cytotoxicity against mouse RAW264.7 cells assessed as cell survival at 20 uM after 4 hrs by MTT assay relative to control. The format is cell-based. To be noted: read-out: Survival. Summed up:
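RAW 264.7 cells plated at 3 × 10^5 cells/mL in phenol red-free 10% FBS–DMEM, incubated 24 h, then treated with compound plus 1 μg/mL LPS for 20 h. After the Griess step, MTT was added (final 500 μg/mL) for 4 h at 37 °C. Formazan dissolved in DMSO, A570 read; survival taken relative to control; triplicate.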

For series [3], the system named is RAW264.7. Description: Inhibition of LPS-induced NF-kappaB transcriptional activity in mouse RAW264.7 cells treated 2 hrs prior to LPS challenge measured after 16 hrs by SEAP reporter gene assay relative to control. The format is cell-based. An outline of the steps:
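NF-κB SEAP reporter assay in RAW 264.7 cells: 2 h compound pretreatment, then LPS for 16 h. Supernatants heated 65 °C for 5 min, then reacted with 2 M diethanolamine, 1 mM MgCl2 and 500 μM MUP for 1 h at 37 °C in the dark. Fluorescence read at ex 360/em 449 nm and normalized to protein. Expressed relative to vehicle control without LPS; triplicates.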
Background: Reporter assays use an easily measured gene product as a stand-in for the process of interest.

Series [4] deals with Rattus norvegicus. Description: Antiinflammatory activity in rat paw edema model assessed as inhibition of carrageenan-induced IL-1beta protein expression in paw tissue at 20 mg/kg, po administered 30 mins prior to carrageenan challenge measured after 6 hrs by Western blotting analysis relative to vehicle-treated control. Format: functional, organism-based. The arrangement: dose 20 mg/kg. Summed up: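 SD rats received compound orally in 0.5% CMC-Na 30 min before subplantar injection of 0.1 mL 1% carrageenan in saline. Paws were removed at 6 h, homogenized, and iNOS, COX-2 and IL-1β were assessed by Western blot. Triplicate, representative of three experiments.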
(In general: A western blot detects proteins with antibodies after separation by electrophoresis.)

The test system of series [5] is Mus musculus. Description: Antiinflammatory activity in ICR mouse ear edema model assessed as inhibition of TPA-induced iNOS protein expression in ear tissue at 10 to 20 mg/kg, po administered 30 mins prior to TPA challenge measured after 4 hrs by Western blotting analysis relative to vehicle-treated control. Format: functional, organism-based. An outline of the steps: (§1)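 ICR mice (male, 18−20 g, 5 weeks old) dosed orally 30 min before TPA (1.0 μg in 20 μL acetone) was applied to inner and outer surfaces of the right ear. Killed by cervical dislocation after 4 h. Edema taken as the weight of a 5 mm punch biopsy of the right ear over the left. Ear homogenates were Western blotted for iNOS, COX-2 and IL-1β.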

Series [6] deals with Mus musculus. Kind of series: Antiinflammatory activity in ICR mouse ear edema model assessed as inhibition of TPA-induced IL-1beta protein expression in ear tissue at 10 to 20 mg/kg, po administered 30 mins prior to TPA challenge measured after 4 hrs by Western blotting analysis relative to vehicle-treated control. Format: functional, organism-based. Summed up: as §1
Series [7] has as its system RAW264.7. Description: Antiinflammatory activity in mouse RAW264.7 cells assessed as inhibition of LPS-induced iNOS protein expression at 10 uM after 16 hrs by Western blotting analysis relative to control. The format is functional. An outline of the steps: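 RAW 264.7 cells given LPS (1 μg/mL) with or without compound for 16 h. Cell lysates were Western blotted for iNOS and COX-2 (6−15% SDS-PAGE, PVDF, ECL detection). Performed in triplicate.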

The test system of series [8] is RAW264.7. Description: Inhibition of LPS-induced NFkappaB transcriptional activity in mouse RAW264.7 cells assessed as […] at 20 uM after 30 mins by Western blotting analysis relative to control. The format is cell-based. An outline of the steps:
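Macrophages were exposed to compound for 30 min before LPS stimulation, with proteins extracted 30 min later. Nuclear extracts were prepared in Tris/KCl/NP-40 lysis buffer, then 420 mM NaCl buffer, and the cytosolic fraction was kept for IκB-α. Western blot on PVDF with ECL detection. Tests in triplicate; representative of three separate experiments.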

Series [9] relates to RAW264.7. Description: Antiinflammatory activity in mouse RAW264.7 cells assessed as inhibition LPS-induced IL-1beta protein expression at 10 uM after 4 hrs by Western blotting analysis. Format: functional. An outline of the steps: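 RAW 264.7 cells stimulated with LPS (1 μg/mL) with or without compound for 4 h. Lysates were resolved by 6−15% SDS-PAGE and blotted to PVDF. Blocked in 5% milk/PBST, primary antibody overnight at 4 °C, secondary antibody 2 h, detected by ECL. Triplicate, representative of three experiments.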

The test system of series [10] is RAW264.7. Kind of series: Antiinflammatory activity in mouse RAW264.7 cells assessed as inhibition LPS-induced IL-1beta mRNA expression at 20 uM after 4 hrs by RT-PCR analysis relative to control. Format: functional. An outline of the steps: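 RAW 264.7 cells stimulated with LPS (1 μg/mL) with or without compound for 4 h. Total RNA was isolated and cytokine mRNA was analysed by RT-PCR: 94 °C 4 min, then 25−30 cycles of 94/55/72 °C for 30 s each, then 72 °C 5 min. Products were run on 2% agarose and stained with SYBR-Safe. Triplicate, representative of three experiments.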

The target of a further series is JNK1/JNK2 (Mus musculus) (UniProt Q91Y86+Q9WTU6). Description: Inhibition LPS-induced JNK1/2 phosphorylation at Thr183/[…] in mouse RAW264.7 cells at 40 uM administered 30 mins prior to LPS challenge measured after 30 mins by Western blotting analysis. The format is cell-based. Summed up: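 RAW 264.7 cells pretreated with compound for 30 min, then stimulated with LPS for an additional 30 min. Lysates resolved by 6−15% SDS-PAGE and blotted to PVDF. Primary antibodies were applied overnight at 4 °C and secondary antibodies for 2 h at room temperature. Detection by ECL. Tests in triplicate; blots representative of three separate experiments.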
JNK1/JNK2 (Mus musculus), sequence (Q91Y86 whole entry, looked up): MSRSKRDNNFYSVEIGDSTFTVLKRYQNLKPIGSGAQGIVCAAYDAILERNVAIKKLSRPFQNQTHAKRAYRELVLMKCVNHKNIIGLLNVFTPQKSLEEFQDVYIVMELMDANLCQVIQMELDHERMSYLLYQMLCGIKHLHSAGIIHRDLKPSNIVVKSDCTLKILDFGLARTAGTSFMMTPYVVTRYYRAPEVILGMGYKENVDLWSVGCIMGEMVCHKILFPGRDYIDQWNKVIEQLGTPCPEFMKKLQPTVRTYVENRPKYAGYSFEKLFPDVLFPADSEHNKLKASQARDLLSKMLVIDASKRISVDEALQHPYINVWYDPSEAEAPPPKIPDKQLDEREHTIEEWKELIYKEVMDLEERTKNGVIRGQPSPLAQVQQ
JNK1/JNK2 (Mus musculus), sequence (Q9WTU6 whole entry, looked up): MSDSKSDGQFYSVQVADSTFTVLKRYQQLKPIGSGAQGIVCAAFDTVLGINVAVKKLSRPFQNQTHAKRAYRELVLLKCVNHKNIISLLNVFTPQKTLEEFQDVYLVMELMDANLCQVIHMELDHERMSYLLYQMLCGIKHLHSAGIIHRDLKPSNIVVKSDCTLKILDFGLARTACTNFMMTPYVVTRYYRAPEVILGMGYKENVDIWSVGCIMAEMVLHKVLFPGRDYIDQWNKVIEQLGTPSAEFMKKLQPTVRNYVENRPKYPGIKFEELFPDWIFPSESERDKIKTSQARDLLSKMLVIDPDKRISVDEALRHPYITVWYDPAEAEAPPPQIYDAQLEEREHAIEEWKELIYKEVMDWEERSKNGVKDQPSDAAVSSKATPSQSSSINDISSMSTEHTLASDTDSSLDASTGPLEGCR

Series [11] deals with Mitogen-activated protein kinase 1 and 3 (ERK2 and ERK1) (Mus musculus) (UniProt P63085+Q63844). Kind of series: Inhibition LPS-induced ERK1/2 phosphorylation at Thr202/Tyr204 in mouse RAW264.7 cells at 20 uM administered 30 mins prior to LPS challenge measured after 30 mins by Western blotting analysis. The format is cell-based. Summed up: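 RAW 264.7 cells pretreated with compound for 30 min, then stimulated with LPS for 30 min. Protein extracts were Western blotted for phosphorylated ERK and JNK (SDS-PAGE, PVDF, ECL detection).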
Mitogen-activated protein kinase 1 and 3 (ERK2 and ERK1) (Mus musculus), sequence (P63085 whole entry, looked up): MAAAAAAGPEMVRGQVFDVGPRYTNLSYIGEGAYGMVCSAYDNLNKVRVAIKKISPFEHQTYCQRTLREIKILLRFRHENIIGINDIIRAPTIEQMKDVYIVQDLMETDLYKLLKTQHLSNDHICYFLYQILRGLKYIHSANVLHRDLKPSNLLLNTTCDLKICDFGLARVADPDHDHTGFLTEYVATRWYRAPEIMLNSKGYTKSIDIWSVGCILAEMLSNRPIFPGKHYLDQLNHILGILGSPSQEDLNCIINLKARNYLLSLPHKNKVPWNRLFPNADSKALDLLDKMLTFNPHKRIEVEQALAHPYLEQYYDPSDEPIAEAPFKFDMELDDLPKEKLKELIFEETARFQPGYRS
Mitogen-activated protein kinase 1 and 3 (ERK2 and ERK1) (Mus musculus), sequence (Q63844 whole entry, looked up): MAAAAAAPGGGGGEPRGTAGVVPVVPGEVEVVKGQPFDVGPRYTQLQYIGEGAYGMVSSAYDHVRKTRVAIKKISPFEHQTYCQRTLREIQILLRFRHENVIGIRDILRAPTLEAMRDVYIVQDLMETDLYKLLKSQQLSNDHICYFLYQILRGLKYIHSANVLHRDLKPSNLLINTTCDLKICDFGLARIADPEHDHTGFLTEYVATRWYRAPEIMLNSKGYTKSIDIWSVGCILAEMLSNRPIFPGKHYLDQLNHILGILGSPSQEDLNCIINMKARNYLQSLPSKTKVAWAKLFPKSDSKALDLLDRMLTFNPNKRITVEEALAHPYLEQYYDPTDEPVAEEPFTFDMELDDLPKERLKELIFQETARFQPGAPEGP

Series [12] has as its system Rattus norvegicus. Description: Antiinflammatory activity in po dosed rat paw edema model assessed as inhibition of carrageenan-induced serum IL-1beta production administered 30 mins prior to carrageenan challenge measured after 6 hrs by ELISA relative to vehicle-treated control.

The structures appear in SMILES notation. Calls of active or inactive are those of the source. No cut-off for these calls is given here.

As usually defined, the IC50 is the point on the concentration scale where inhibition reaches its midpoint. For the molecule `C=C1C(=O)O[C@@H]2[C@@H]3[C@@]4(C=C[C@@]3(C)[C@]3(C4)C(=O)O[C@@H]4[C@H]5C(C)=CC[C@H]5[C@](C)(O)C[C@H](OC(C)=O)[C@H]43)[C@](C)(O)CC[C@@H]12`, in the series with RAW264.7 [1], the half-inhibitory concentration (IC50) stood at 14.3 µM. Further, the inhibition entry with RAW264.7 [1] and in the series on Rattus norvegicus [12] was “Dose-dependent effect” throughout. Besides, the viability at 4 h, 20 µM in series [2] was greater than 80%. Moreover, the inhibition result in the series on RAW264.7 [3], in the series on Rattus norvegicus [4], with Mus musculus [5] and in the series with Mus musculus [6] was “Active” in each case. In addition, the “fold change (FC)” value in the series on RAW264.7 [7] was found to be 0.61; with RAW264.7 [8], 1.85; in the series with RAW264.7 [9], 0.73; in the series with RAW264.7 [10], 0.79; at JNK1/JNK2 (Mus musculus), 0.24; in series [11], 0.79.

Source of the values: ChEMBL document CHEMBL3259611, “Suppression of inflammatory responses by handelin, a guaianolide dimer from Chrysanthemum boreale, via downregulation of NF-κB signaling and pro-inflammatory cytokine production” (J Nat Prod, 2014).
